Key:
[1] = Cytotoxicity against MDBK cells after 3 days by MTS/PMS assay; format: cell-based, Bos taurus; details: cattle
How it was run: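 MDBK cells seeded at 1 × 10^4 per well in MEM-FBS; serial compound dilutions added 24 h later (DMSO stocks 1 mg/mL). Cells proliferated 3 days at 37 °C. MTS/PMS was then added for 3 h at 37 °C and absorbance read at 490 nm. Viability is the percentage of untreated-cell absorbance. CC50 = 50% inhibition of proliferation, logarithmic interpolation from dose-response curves.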

[2] = tested on: Bovine viral diarrhea virus 1; assay: Antiviral activity against bovine viral diarrhoea virus type-1 NADL in MDBK cells assessed as inhibition of virus-induced cytopathic effect; format: functional, organism-based; details: Bovine viral diarrhea virus isolates and strains
How it was run: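 MDBK cells seeded at 1 × 10^4 per well in MEM-FBS, 24 h at 37 °C, 5% CO2; medium replaced with serial compound dilutions (DMSO stocks 1 mg/mL), then BVDV inoculum giving >80% CPE by 3 days at 37 °C. Uninfected and virus-only controls on each plate. Read-out is MTS/PMS in MEM-DHS, absorbance 490 nm. EC50 = 50% protection against CPE, logarithmic interpolation from dose-response curves.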

[3] = Selectivity index, ratio of CC50 for MDBK cells to EC50 for bovine viral diarrhoea virus type-1 NADL; format: toxicity, cell-based; details: cattle, read-out: Ratio CC50/EC50
How it was run: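 Ratio of CC50 to EC50. CC50 comes from a 3-day MTS/PMS proliferation assay on MDBK cells. EC50 comes from protection of MDBK cells against NADL-strain cytopathic effect after 3 days, read by MTS/PMS at 490 nm. Both values were derived by logarithmic interpolation from dose-response curves.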

Poliovirus 1 = assay: Antiviral activity against poliovirus type-1 Sabin; format: functional, organism-based; details: Enterovirus C
Human alphaherpesvirus 1 = assay: Antiviral activity against HSV1 F; format: functional, organism-based; details: Human alphaherpesvirus 1, F
[4] = tested on: Human immunodeficiency virus 1; assay: Antiviral activity against HIV1; format: functional, organism-based
[5] = tested on: Vesicular stomatitis virus; assay: Antiviral activity against Vesicular stomatitis virus type-1 Indiana; format: functional, organism-based

Compound | CC50 at 72 h [1] [µM] | EC50 [2] [µM] | selectivity ratio [3] | EC50 (Poliovirus 1) [µM] | EC50 (Human alphaherpesvirus 1) [µM] | EC50 [4] [µM] | EC50 [5] [µM]
Cc1cccc2c1CC/C2=N\NC(N)=S | 165 | 8.13 | 20.3 | – | – | – | –
Cc1cc2c(c(C)c1Cl)/C(=N/NC(N)=S)CC2 | 80.7 | 7.4 | 10.9 | – | – | – | –
NC(=S)N/N=C1\CCc2cc(Br)ccc21 | > 15 | 1.81 | > 8.29 | – | – | – | –
NC(=O)c1ncn([C@@H]2O[C@H](CO)[C@@H](O)[C@H]2O)n1 [RIBAVIRIN] | 54 | 4.62 | – | – | – | – | –
NC(=S)N/N=C1\CCc2ccccc21 | 156 | 18.1 | 8.6 | – | – | – | –
Cc1cc(C)c2c(c1)CC/C2=N\NC(N)=S | 51.7 | – | – | – | – | – | –
Cc1ccc2c(c1)CC/C2=N\NC(N)=S | 130 | 6.48 | 20.1 | – | – | – | –
COc1ccc2c(c1)/C(=N/NC(N)=S)CC2 | 106 | 26 | 4.09 | – | – | – | –
COc1ccc2c(c1OC)CC/C2=N\NC(N)=S | 141 | 11.5 | 12.2 | – | – | – | –
NC(=S)N/N=C1\CCc2cc(Cl)ccc21 | > 27 | 8.8 | > 3.07 | – | – | – | –
COc1ccc2c(c1)CC/C2=N\NC(N)=S | 149 | 18.8 | 7.93 | – | – | – | –
Cc1cc(C)c2c(c1Br)CC/C2=N\NC(N)=S | 139 | 8.94 | 15.5 | – | – | – | –
Cc1cc2c(c(C)c1Cl)CC/C2=N\NC(N)=S | 72.5 | > 11.1 | < 6.53 | – | – | – | –
COc1cccc2c1CC/C2=N\NC(N)=S | 822 | 242 | 3.39 | – | – | – | –
COc1cc2c(cc1OC)/C(=N/NC(N)=S)CC2 | 140 | 1.75 | 80.3 | 64 | > 64 | > 38 | > 75.5
